PTEN del growth: growth suppression of PTEN-null HCT116, primary screen, cell-based, CellTiter-Glo. HCT116 PTEN-null viability, 60 h; stronger effect = lower value. viability, % at 10 µM. 140,000 tested, 1.2% active;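 active means viability at or below a set limit, 4 SD under the median of all tested compounds, cut at about 3.7% in these data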;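 further: PTEN knockout HCT116 line with beta catenin targeted HCT116 as companion control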
H69AR growth 86K: proliferation blockers of H69AR lung cancer cells, primary screen, cell-based, human, 86K library | H69AR lung tumor viability, ATP luminescence, 72 h; stronger effect = lower value | viability, % at 10 µM | 85,000 tested, 6% active | AID 598, 2007;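 active means viability at or below 40%; inactive means viability above 40%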;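 further: multidrug resistant small cell line overexpressing MRP-1 efflux transporter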
bCat KO growth: primary screen for growth suppressors in beta-catenin knockout HCT116 cells (colon tumor, human) | HCT116 beta-catenin knockout viability, CellTiter-Glo, 60 h; stronger effect = lower value | viability, % at 10 µM | 140,000 tested, 1.5% active | AID 818, 2007;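 active means viability at or under a set limit, the compound median less 4 SD, cut at about 6% in these data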
Fibroblast inh: antiproliferative effect on LL 47 fibroblasts – human, LL 47 cells, CellTiter-Glo luminescence, primary screen; LL 47 human lung fibroblast viability, ATP luminescence; stronger effect = lower value; viability, % at 10 µM; 85,000 tested, 1.1% active;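 active means viability at or below 50% in the single dose screen; inactive means viability above 50%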;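 further: compound exposure lasted 72 h before the ATP readout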
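Times – overnight cell rest, 72 h compound treatment at 37 °C · Test system – human lung fibroblast line LL 47, low passage · Amount – 1,150 cells in each well · Controls – cell-only wells, no compound · Doses – 0.1% DMSO in all compound wells · Measured by – CellTiter-Glo luminescence · Buffer or medium – IMEM plus 15% FBS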
HUVEC inhibit: inhibitors of HUVEC proliferation, primary screen, cell-based, 384-well; 86,000 tested, 1.1% active; viability, % at 10 µM (by protocol); CellTiter-Glo luminescence, 72 h; stronger effect = lower value; AID 648, 2007;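 active means viability at or below 30%; inactive means viability above 30%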
Hits are given with their value. Only a selection was taken, and hits are over-represented in it overall.

How did O=C(N/N=C/c1ccc2c(c1)OCO2)c1sc2cc(Cl)ccc2c1Cl do in these assays?
PTEN del growth: 2.1; bCat KO growth: inactive

Results for Cc1ccc2nc(SCC(=O)Nc3cc(C(F)(F)F)ccc3N3CCOCC3)[nH]c2c1 ?
PTEN del growth: inactive; H69AR growth 86K: 12; bCat KO growth: inactive; Fibroblast inh: 40; HUVEC inhibit: 29

How did CC(C)CNC(=O)c1ccccc1NC(=O)/C=C/c1cccc([N+](=O)[O-])c1 do in these assays?
PTEN del growth: inactive; bCat KO growth: inactive

What do the screens show for `COc1cc(/C=C/C(=O)OCC(=O)NCc2cccs2)ccc1OCC#N`?
PTEN del growth: inactive; bCat KO growth: inactive

How did O=c1cc(/C=C/c2ccccc2)oc2ccccc12 do in these assays?
PTEN del growth: inactive; bCat KO growth: inactive

Results for C[N+]1=C(/C=C/Nc2ccccc2Cl)C(C)(C)c2ccccc21 ?
PTEN del growth: inactive; bCat KO growth: inactive

What do the screens show for `CCC(CO)[n+]1c(C)cc(/C=C2\Sc3ccccc3N2Cc2ccccc2)cc1C` (stereo not drawn)?
PTEN del growth: 1.6; bCat KO growth: 1.4

How did COC(=O)c1ccc2c(c1O)C(=O)c1ccccc1C2=O do in these assays?
PTEN del growth: 2.8; bCat KO growth: 4.5

How did Fc1ccc(-c2nc3n(n2)Cc2ccccc2-3)cc1 do in these assays?
PTEN del growth: inactive; H69AR growth 86K: 37; bCat KO growth: inactive; Fibroblast inh: inactive; HUVEC inhibit: inactive

How did CCCCNS(=O)(=O)c1ccc2nc(-c3cccnc3)cc(C(=O)NC(C)C)c2c1 do in these assays?
PTEN del growth: inactive; bCat KO growth: inactive

Results for COc1ccc(/C=C/C(=O)Nc2nonc2NC(C)=O)cc1 ?
PTEN del growth: inactive; bCat KO growth: inactive

Results for CCc1cc2c(=O)[nH]c(-c3ccccn3)nc2s1 ?
PTEN del growth: 2.3; bCat KO growth: 2.5

Results for Cn1c(CSCc2ccccc2)n[nH]c1=S ?
PTEN del growth: inactive; bCat KO growth: inactive

How did CCOc1ccc2c(c1)C(=NNC(=O)c1ccncc1)c1cc(OCC)ccc1-2 do in these assays?
PTEN del growth: 2.4; bCat KO growth: 3.7

What do the screens show for `Cc1nonc1NC(=O)CSc1nc(C2CCCCC2)nc2ccccc12`?
PTEN del growth: inactive; H69AR growth 86K: 15; bCat KO growth: inactive; Fibroblast inh: inactive; HUVEC inhibit: inactive

Results for CCOC(=O)c1ccc(NC(=S)N2CCSC2c2ccc(Br)cc2)cc1 (stereo not drawn) ?
PTEN del growth: inactive; bCat KO growth: inactive

Results for N#C/C(C(=O)N1CCOCC1)=C1/SC(Cc2ccccc2Cl)C(=O)N1c1ccccc1 (stereo not drawn) ?
PTEN del growth: inactive; bCat KO growth: inactive

What do the screens show for `COc1cccc(C(=O)CSc2nnc(-c3cccs3)o2)c1`?
PTEN del growth: inactive; H69AR growth 86K: inactive; bCat KO growth: inactive; Fibroblast inh: inactive; HUVEC inhibit: inactive

Results for CCOC(=O)/C(C#N)=C\C1=C(N2CCCC2)CC(C)(CC)OC1 (stereo not drawn) ?
PTEN del growth: inactive; H69AR growth 86K: 36; bCat KO growth: inactive; Fibroblast inh: inactive; HUVEC inhibit: inactive

What do the screens show for `COc1ccc(COc2ccccc2C(=O)NCc2ccccc2)cc1F`?
PTEN del growth: inactive; bCat KO growth: inactive

Results for c1ccc(CN2CCN(C3=Nc4cccc5cccc3c45)CC2)cc1 ?
PTEN del growth: inactive; H69AR growth 86K: 35; bCat KO growth: inactive; Fibroblast inh: inactive; HUVEC inhibit: inactive

How did CCN(CC)C(=O)c1ccc2c(c1[N+](=O)[O-])C(=O)c1ccccc1C2=O do in these assays?
PTEN del growth: 2.6; bCat KO growth: inactive

What do the screens show for `Oc1c(CN2CCOCC2)cc(COCc2ccccc2)c2cccnc12`?
PTEN del growth: 2.8; bCat KO growth: 3.7

How did CCOC(=O)c1cc(-c2ccccc2)sc1NC(=O)C(C)N1C(=O)c2ccccc2C1=O (stereo not drawn) do in these assays?
PTEN del growth: inactive; bCat KO growth: inactive

What do the screens show for `O=C(/C=C/c1ccccc1)c1ccccn1`?
PTEN del growth: inactive; bCat KO growth: 5.7

What do the screens show for `CC1CCC(NC(=O)CC(C)(C)Cc2nc3ccccc3c(=O)[nH]2)CC1` (stereo not drawn)?
PTEN del growth: inactive; H69AR growth 86K: 24.6; bCat KO growth: inactive; Fibroblast inh: inactive; HUVEC inhibit: inactive

What do the screens show for `CC(C)Cn1cnc2c(c(-c3ccccc3)c(-c3ccccc3)n2Cc2ccco2)c1=N`?
PTEN del growth: 3.0; H69AR growth 86K: 1.1; bCat KO growth: 2.8; Fibroblast inh: 3.1; HUVEC inhibit: 2.5

How did Cc1oc2c(C)c3oc(=O)c4c(c3cc2c1C)CCC4 do in these assays?
PTEN del growth: inactive; H69AR growth 86K: inactive; bCat KO growth: inactive; Fibroblast inh: inactive; HUVEC inhibit: inactive

How did COc1ccccc1Nc1nc(N)nc(CSc2ncccn2)n1 do in these assays?
PTEN del growth: inactive; H69AR growth 86K: inactive; bCat KO growth: inactive; Fibroblast inh: inactive; HUVEC inhibit: inactive

What do the screens show for `CNc1nc(C)cc(C)c1S(=O)(=O)c1ccc(C)cc1`?
PTEN del growth: inactive; bCat KO growth: inactive

What do the screens show for `c1ccc(Nc2cccc(Nc3ccccc3)c2)cc1`?
PTEN del growth: inactive; bCat KO growth: inactive

How did N#CC1=C(N)N(c2ccccc2)C(c2cccc([N+](=O)[O-])c2)C1(C#N)C#N (stereo not drawn) do in these assays?
PTEN del growth: inactive; H69AR growth 86K: 10.1; bCat KO growth: inactive; Fibroblast inh: inactive; HUVEC inhibit: inactive

Results for CCC(CC)NC(=O)COC(=O)c1ccc(NS(=O)(=O)c2ccc3c(c2)OCCO3)cc1 ?
PTEN del growth: inactive; bCat KO growth: inactive

What do the screens show for `CC(C)(C)S(=O)(=O)c1ccc(S(=O)(=O)C(C)(C)C)s1`?
PTEN del growth: inactive; H69AR growth 86K: inactive; bCat KO growth: inactive; Fibroblast inh: inactive; HUVEC inhibit: inactive

What do the screens show for `CCN(CC)c1ccc2cc(C(C)=O)c(=O)oc2c1`?
PTEN del growth: inactive; H69AR growth 86K: inactive; bCat KO growth: inactive; Fibroblast inh: inactive; HUVEC inhibit: inactive

What do the screens show for `CC(C)CCn1c(O)c(N=Nc2ccccn2)c2ccccc21`?
PTEN del growth: inactive; bCat KO growth: inactive
